Experimental findings from ChEMBL document CHEMBL1142566, “Natural and synthetic 2,2-dimethylpyranocoumarins with antibacterial activity” (2005) are described below.

Common to all, as to type: functional
One assay concerns Enterobacter cloacae. The assay is described as follows: Antimicrobial activity against Enterobacter cloacae ATCC 13047 after 24 hrs by disk diffusion assay. An outline of the steps:
(§1)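 Bauer-Kirby disk diffusion on trypticase Mueller-Hinton agar. Plates were seeded with ATCC reference strains to a final 10⁷ cell/mL. Test compounds were dissolved in DMSO and applied to 6 mm paper disks, with solvent-only disks as negative control. Plates were incubated 24 h at 37 °C. Inhibition zone diameter (mm) was averaged over three experiments and scored <7 (-), 7-10 (+), 11-16 (++), >16 (+++).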

The test system of another assay is Escherichia coli. The assay can be described thus: Antimicrobial activity against Escherichia coli ATCC 25922 after 24 hrs by disk diffusion assay. In short, it runs like this:
as §1
(In agar diffusion tests the substance spreads into inoculated agar from a disc or well.)

The test system of the next assay is Staphylococcus aureus. The assay is described as follows: Antimicrobial activity against Staphylococcus aureus ATCC 25923 after 24 hrs by disk diffusion assay. An outline of the steps: as §1
Assay [1] has as its system Staphylococcus epidermidis. The assay can be described thus: Antimicrobial activity against Staphylococcus epidermidis ATCC 12228 after 24 hrs by disk diffusion assay. In short, it runs like this: as §1
The next assay has as its system Klebsiella pneumoniae. The assay can be described thus: Antimicrobial activity against Klebsiella pneumoniae ATCC 13883 after 24 hrs by disk diffusion assay. In short, it runs like this:
as §1

The test system of a further assay is Pseudomonas aeruginosa. The assay can be described thus: Antimicrobial activity against Pseudomonas aeruginosa ATCC 27853 after 24 hrs by disk diffusion assay. In short, it runs like this: as §1
The test system of another assay is Proteus mirabilis. The assay can be described thus: Antimicrobial activity against Proteus mirabilis after 24 hrs by disk diffusion assay. An outline of the steps: as §1

Activity calls are given as the source filed them. The rule behind the calls is not given here.

As for `CC1(C)C=Cc2c(O)cc3oc(=O)ccc3c2O1`, the outcome (with Enterobacter cloacae; in the assay on Escherichia coli; with Staphylococcus aureus; in assay [1]; in the assay with Klebsiella pneumoniae; in the assay with Pseudomonas aeruginosa) was inactive. The outcome with Proteus mirabilis was inactive.

Consider `CC(=O)OC1CC(C)(C)Oc2ccc3ccc(=O)oc3c21` (configuration not stated), for which the outcome (with Enterobacter cloacae; in the assay with Escherichia coli; with Staphylococcus aureus; in assay [1]; in the assay on Klebsiella pneumoniae; in the assay on Pseudomonas aeruginosa) was inactive. Also, the outcome in the assay with Proteus mirabilis was inactive.

`CC1(C)C=Cc2c(ccc3ccc(=O)oc23)O1`: the outcome (in the assay with Enterobacter cloacae; in the assay on Escherichia coli; in the assay with Staphylococcus aureus; in assay [1]; in the assay on Klebsiella pneumoniae; in the assay with Pseudomonas aeruginosa) was inactive. Besides, the outcome with Proteus mirabilis was inactive.

Consider `CC(=O)O[C@H]1c2c(ccc3ccc(=O)oc23)OC(C)(C)[C@@H]1Br`, for which the “inhibition zone (IZ)” value was less than 7 mm in the assay on Enterobacter cloacae; less than 7 mm with Escherichia coli; 11 mm in the assay on Staphylococcus aureus; 11 mm in assay [1]; less than 7 mm with Klebsiella pneumoniae; less than 7 mm in the assay on Pseudomonas aeruginosa. In the assay on Proteus mirabilis, the “inhibition zone (IZ)” value is 7 mm.

For `COc1cc2c(c3oc(=O)ccc13)C(O)CC(C)(C)O2` (racemic), the result (in the assay on Enterobacter cloacae; in the assay on Escherichia coli; in the assay on Staphylococcus aureus; in assay [1]; in the assay on Klebsiella pneumoniae; in the assay on Pseudomonas aeruginosa) was inactive. For the same compound, the result with Proteus mirabilis was inactive.

For the compound `CC1(C)Oc2ccc3ccc(=O)oc3c2[C@H](O)[C@H]1Br`, the result (in the assay on Enterobacter cloacae; in the assay on Escherichia coli; in the assay on Staphylococcus aureus; in assay [1]; in the assay on Klebsiella pneumoniae; in the assay on Pseudomonas aeruginosa) was inactive. Moreover, the result in the assay with Proteus mirabilis was inactive.
